Experimental data: ChEMBL document CHEMBL1933010, “3-heterocyclyl quinolone inhibitors of the HCV NS5B polymerase” (Bioorg Med Chem Lett, 2012)

What was measured:
[1] = Inhibition of Hepatitis C virus genotype 1b BK isolate NS5b polymerase activity using [3H]UTP preincubated for 120 mins measured after 1 hr by scintillation proximity assay
Outline: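 Scintillation proximity assay at 22 °C. Started with [3H]UTP, UTP, 250 nM 5'-biotinylated oligo(rU12) and poly(rA). Stopped at 120 min with tRNA/streptavidin SPA beads/EDTA; 30 min, then CsCl, 1 h, top-count.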

Hepatitis C virus = assay: Antiviral activity against Hepatitis C virus genotype 1b infected in human HuH7 cells assessed as inhibition of viral replication after 48 hrs by quantitative RT-PCR; type: functional, organism-based, Hepacivirus hominis; conditions: Huh-7, 48 h
Outline: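 Huh7/Clone A replicon cells seeded at 40,000/well without G418 and kept overnight at 37 °C, 5% CO2. DMSO-serially diluted compound added (final DMSO 0.5%), 7 concentrations in triplicate, 48 h at 37 °C. Total RNA extracted; HCV replicon RNA quantified by TaqMan RT-qPCR relative to untreated cells (100%). EC50 from a 4-parameter curve fit.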

[2] = Cytotoxicity against human HuH7 cells assessed as cellular GAPDH level after 48 hrs by quantitative RT-PCR; type: cell-based, Huh-7; conditions: read-out: GI50

| Structure (SMILES) | IC50 [1] [µM] | EC50 (Hepatitis C virus) [µM] | CC50 at 48 h [2] [µM] |
| --- | --- | --- | --- |
| COc1cc2c(=O)c(-c3noc(-c4ccccc4)n3)cn(Cc3ccc(Cl)cc3)c2cc1OC | > 10 | – | – |
| COc1cc2c(=O)c(-c3nc(-c4ccc(Cl)cc4)no3)cn(Cc3ccc(Cl)cc3)c2cc1OC | > 10 | – | – |
| COc1cc2c(=O)c(C3=N[C@@H](C)[C@@H](c4ccccc4)O3)cn(Cc3ccc(Cl)cc3)c2cc1OC | 4.3 | 8.91 | – |
| COc1cc2c(=O)c(-c3noc(Cc4ccccc4)n3)cn(Cc3ccc(Cl)cc3)c2cc1OC | 0.041 | 10.3 | – |
| COc1cc2c(=O)c(-c3nc(Cc4ccccc4)no3)cn(Cc3ccc(Cl)cc3)c2cc1OC | 0.73 | – | – |
| COc1cc2c(=O)c(-c3nnc(Cc4ccc(Cl)cc4)o3)cn(Cc3ccc(Cl)cc3)c2cc1OC | 1.6 | – | – |
| COc1ccc2c(c1)c(=O)c(-c1ncc(Cc3ccccc3)o1)cn2Cc1ccc(Cl)cc1 | 1.8 | – | – |
| COc1cc2c(=O)c(-c3nnn(Cc4ccccc4)n3)cn(Cc3ccc(Cl)cc3)c2cc1OC | > 10 | – | – |
| COc1cc2c(=O)c(-c3noc(CCc4ccccc4)n3)cn(Cc3ccc(Cl)cc3)c2cc1OC | > 10 | – | – |
| CN1CCN(c2cc3c(cc2F)c(=O)c(-c2noc(Cc4ccccc4)n2)cn3Cc2ccc(Cl)cc2)CC1 | 0.023 | 0.84 | 7.3 |
| CN1CCN(c2cc3c(cc2F)c(=O)c(-c2nnc(Cc4ccccc4)o2)cn3Cc2ccc(Cl)cc2)CC1 | 0.115 | 4.4 | 9.8 |
| CN1CCN(c2cc3c(cc2F)c(=O)c(-c2noc(Cc4ccc(F)cc4)n2)cn3Cc2ccc(Cl)cc2)CC1 | 0.019 | 1.43 | 6.4 |
| CN1CCN(c2cc3c(cc2F)c(=O)c(-c2noc(Cc4ccc(F)cc4F)n2)cn3Cc2ccc(Cl)cc2)CC1 | 0.075 | 3.68 | 4.7 |
| CN1CCN(c2cc3c(cc2F)c(=O)c(-c2noc(Cc4ccccc4)n2)cn3Cc2ccc(C(F)(F)F)cc2)CC1 | 0.024 | 0.36 | 15 |
| CN1CCN(c2cc3c(cc2F)c(=O)c(-c2noc(Cc4ccccc4)n2)cn3Cc2ccc(C(F)(F)F)cc2F)CC1 | 0.014 | 0.25 | 7 |
| CN1CCN(c2cc3c(cc2F)c(=O)c(-c2noc(Cc4ccc(F)cc4)n2)cn3Cc2ccc(C(F)(F)F)cc2F)CC1 | 0.015 | 0.23 | 6 |
| CN1CCN(c2cc3c(cc2F)c(=O)c(-c2nnc(Cc4ccccc4)o2)cn3Cc2ccc(C(F)(F)F)cc2F)CC1 | 0.038 | 0.61 | 4.6 |
| CN1CCN(c2cc3c(cc2F)c(=O)c(-c2nnc(Cc4ccc(F)cc4)o2)cn3Cc2ccc(C(F)(F)F)cc2F)CC1 | 0.045 | 0.73 | 5.7 |
